Measured values taken from article PMC11318567 (Computational and Structural Biotechnology Journal, 2024).

Tests used:
[1] = system: NCI-60 human cancer cell lines; experiment: NCI-60 screening, whole panel; assay type: cell-based; conditions: 10 µM
[2] = target: ATPase domain of topo IIα (Homo sapiens, UniProt P11388); experiment: 1H STD NMR experiments; assay type: binding; conditions: protein:ligand ratio 1:100
Outline: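 Runs were at 600 MHz, 25 °C, with a 100 ms T₁ρ filter. On-resonance saturation was at −0.727 ppm and off-resonance at 30 ppm. Saturation was 0.5 or 1 s depending on compound, with relaxation delay 4 or 1.5 s. Epitope maps come from STD amplification factors.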

human topo IIα [3] = target: T1, human topo IIα (Homo sapiens, UniProt P11388); experiment: Human topo IIα-mediated decatenation assay; assay type: biochemical; conditions: for IC50, topo IIα-mediated decatenation assay: average of two replicates
T1 sequence (P11388 whole entry): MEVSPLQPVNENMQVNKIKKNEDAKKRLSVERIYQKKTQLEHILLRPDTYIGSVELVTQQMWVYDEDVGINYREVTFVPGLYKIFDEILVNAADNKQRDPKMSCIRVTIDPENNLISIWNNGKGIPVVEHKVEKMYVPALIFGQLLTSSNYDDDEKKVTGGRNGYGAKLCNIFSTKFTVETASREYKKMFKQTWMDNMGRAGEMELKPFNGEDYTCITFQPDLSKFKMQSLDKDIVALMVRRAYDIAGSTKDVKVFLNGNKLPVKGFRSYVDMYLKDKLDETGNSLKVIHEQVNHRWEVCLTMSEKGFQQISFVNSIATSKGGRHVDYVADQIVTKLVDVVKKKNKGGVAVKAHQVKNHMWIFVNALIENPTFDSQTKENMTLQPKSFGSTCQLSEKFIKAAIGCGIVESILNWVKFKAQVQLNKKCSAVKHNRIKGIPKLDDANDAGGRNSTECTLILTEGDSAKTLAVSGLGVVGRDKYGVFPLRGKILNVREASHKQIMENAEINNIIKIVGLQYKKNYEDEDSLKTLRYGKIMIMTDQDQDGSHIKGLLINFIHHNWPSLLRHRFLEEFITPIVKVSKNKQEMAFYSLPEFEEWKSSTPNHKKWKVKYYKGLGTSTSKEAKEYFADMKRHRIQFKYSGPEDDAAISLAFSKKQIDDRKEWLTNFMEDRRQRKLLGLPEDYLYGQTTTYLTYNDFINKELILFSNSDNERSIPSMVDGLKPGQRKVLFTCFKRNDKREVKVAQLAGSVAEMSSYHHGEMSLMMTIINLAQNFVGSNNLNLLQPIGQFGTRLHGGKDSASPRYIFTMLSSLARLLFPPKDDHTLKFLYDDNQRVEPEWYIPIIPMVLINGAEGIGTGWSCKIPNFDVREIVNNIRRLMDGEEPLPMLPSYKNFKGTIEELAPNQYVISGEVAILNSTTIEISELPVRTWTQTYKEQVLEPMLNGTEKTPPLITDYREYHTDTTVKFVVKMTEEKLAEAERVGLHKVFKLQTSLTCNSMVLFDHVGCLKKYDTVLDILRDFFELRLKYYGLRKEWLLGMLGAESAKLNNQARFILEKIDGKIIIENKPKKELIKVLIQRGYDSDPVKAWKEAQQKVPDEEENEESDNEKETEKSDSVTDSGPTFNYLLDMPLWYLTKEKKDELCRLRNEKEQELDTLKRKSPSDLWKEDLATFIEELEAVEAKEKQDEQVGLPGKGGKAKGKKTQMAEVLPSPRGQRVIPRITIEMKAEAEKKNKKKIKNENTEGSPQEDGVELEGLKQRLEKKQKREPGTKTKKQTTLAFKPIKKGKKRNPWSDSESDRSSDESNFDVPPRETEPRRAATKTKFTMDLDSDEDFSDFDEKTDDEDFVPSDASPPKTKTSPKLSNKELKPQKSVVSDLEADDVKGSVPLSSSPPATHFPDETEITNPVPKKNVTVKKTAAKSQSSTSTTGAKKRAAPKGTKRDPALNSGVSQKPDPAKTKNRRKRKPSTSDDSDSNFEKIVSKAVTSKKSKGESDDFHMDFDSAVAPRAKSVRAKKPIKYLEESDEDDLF

human topo IIα [4] = target: T1, human topo IIα; experiment: Human topoisomerase IIα-mediated cleavage assay; assay type: biochemical; conditions: 7.8-125 μM
[5] = Solubility as observed during preparation for assays; assay type: physicochemical
human topo IIα [6] = target: T1, human topo IIα; experiment: Human topoisomerase IIα-mediated relaxation assay; assay type: biochemical
human topo IIβ = human topo IIβ (Homo sapiens, UniProt Q02880); experiment: Human topo IIβ-mediated decatenation assay; assay type: biochemical
Sequence of human topo IIβ (Q02880 whole entry): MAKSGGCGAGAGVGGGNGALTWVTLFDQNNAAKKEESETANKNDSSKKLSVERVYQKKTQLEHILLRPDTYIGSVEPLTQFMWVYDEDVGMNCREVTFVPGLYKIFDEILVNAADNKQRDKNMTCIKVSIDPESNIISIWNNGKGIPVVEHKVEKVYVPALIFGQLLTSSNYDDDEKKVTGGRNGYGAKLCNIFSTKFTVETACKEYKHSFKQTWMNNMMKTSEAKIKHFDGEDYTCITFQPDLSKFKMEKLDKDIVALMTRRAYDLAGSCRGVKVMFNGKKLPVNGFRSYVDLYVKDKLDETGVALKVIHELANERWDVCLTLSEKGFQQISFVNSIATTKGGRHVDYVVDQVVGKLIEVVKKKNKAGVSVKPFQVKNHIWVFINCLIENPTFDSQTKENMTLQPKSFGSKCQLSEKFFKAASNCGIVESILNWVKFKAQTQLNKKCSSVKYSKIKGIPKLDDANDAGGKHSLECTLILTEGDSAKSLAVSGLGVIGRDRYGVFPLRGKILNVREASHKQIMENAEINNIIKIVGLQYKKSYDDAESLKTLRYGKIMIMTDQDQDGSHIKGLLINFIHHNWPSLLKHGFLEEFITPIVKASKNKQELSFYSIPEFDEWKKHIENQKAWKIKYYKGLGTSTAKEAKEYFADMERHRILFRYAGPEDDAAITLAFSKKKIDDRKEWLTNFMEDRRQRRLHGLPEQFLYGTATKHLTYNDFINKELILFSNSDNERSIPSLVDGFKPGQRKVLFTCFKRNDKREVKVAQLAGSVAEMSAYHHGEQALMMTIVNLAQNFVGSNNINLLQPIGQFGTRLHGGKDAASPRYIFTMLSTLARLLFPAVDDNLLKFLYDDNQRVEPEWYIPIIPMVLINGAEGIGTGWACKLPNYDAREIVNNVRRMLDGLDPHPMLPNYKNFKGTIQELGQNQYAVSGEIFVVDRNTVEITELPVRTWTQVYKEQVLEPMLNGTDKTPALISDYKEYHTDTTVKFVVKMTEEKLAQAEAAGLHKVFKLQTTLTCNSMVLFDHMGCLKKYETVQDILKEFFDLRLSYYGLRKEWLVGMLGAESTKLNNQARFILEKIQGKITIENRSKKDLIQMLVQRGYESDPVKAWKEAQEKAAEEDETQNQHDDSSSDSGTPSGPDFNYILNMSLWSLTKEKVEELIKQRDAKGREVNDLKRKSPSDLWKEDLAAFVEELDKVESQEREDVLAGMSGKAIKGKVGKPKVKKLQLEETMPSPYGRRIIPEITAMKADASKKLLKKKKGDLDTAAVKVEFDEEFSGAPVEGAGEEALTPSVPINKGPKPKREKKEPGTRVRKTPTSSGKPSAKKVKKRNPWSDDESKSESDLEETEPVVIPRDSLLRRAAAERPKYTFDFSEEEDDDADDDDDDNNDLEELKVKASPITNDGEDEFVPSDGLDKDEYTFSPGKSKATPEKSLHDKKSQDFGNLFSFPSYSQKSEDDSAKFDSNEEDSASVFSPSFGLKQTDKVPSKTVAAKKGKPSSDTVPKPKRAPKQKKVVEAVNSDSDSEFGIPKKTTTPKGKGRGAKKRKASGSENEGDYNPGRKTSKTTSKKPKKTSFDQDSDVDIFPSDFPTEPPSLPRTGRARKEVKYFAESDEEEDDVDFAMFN

wheatgerm topo I = experiment: Wheatgerm topo I unwinding assay; assay type: biochemical, wheat germ; conditions: 7.8, 15.6, 31.25, 125 μM
Outline: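 Wheat germ topo I plasmid unwinding run in duplicate at 7.8, 15.6, 31.25 and 125 µM test compound, with the intercalator m-AMSA as positive control.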

Sequence of ATPase domain of topo IIα (P11388 1-453 limits assumed): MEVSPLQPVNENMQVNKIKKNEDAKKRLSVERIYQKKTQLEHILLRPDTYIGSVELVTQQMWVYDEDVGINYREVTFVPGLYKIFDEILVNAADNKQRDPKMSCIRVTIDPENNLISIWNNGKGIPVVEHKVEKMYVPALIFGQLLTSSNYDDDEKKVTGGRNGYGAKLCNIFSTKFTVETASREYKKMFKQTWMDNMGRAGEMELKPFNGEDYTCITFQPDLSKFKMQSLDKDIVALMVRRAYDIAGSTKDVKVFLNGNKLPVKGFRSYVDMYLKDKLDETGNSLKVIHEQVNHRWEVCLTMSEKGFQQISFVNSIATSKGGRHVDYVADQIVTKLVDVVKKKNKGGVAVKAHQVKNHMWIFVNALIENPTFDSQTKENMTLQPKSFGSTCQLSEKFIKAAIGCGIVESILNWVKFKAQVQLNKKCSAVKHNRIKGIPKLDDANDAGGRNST

IC50 (human topo IIα [6])	Compound	cytotoxic activity in NCI-60 (in words) [1]	linear plasmid in the cleavage assay (in words) (human topo IIα [4])	unwinding / intercalation (in words) (wheatgerm topo I)	also measured
	CC(C)c1ccc(CSc2nc(SCc3ccc4sccc4c3)[nH]c(=O)n2)cc1 [Compound 26, 6-((Benzo[b]thiophen-5-ylmethyl)thio)−4-((4-isopropylbenzyl)thio)−1,3,5-triazin-2(1H)-one]	much lower compared to 24 and 25			
	O=c1nc(SCc2cc(F)cc(C(F)(F)F)c2)nc(SCc2ccc3nc(OCCN4CCOCC4)ccc3c2)[nH]1 [Compound 31, 4-((3-Fluoro-5-(trifluoromethyl)benzyl)thio)−6-(((2-(2-morpholinoethoxy)quinolin-6-yl)methyl)thio)−1,3,5-triazin-2(1H)-one]		no linear plasmid up to the measured concentration of 125 μM		interaction with the ATPase domain of topo IIα by STD NMR (in words) [2]: confirmed the interaction; IC50 (human topo IIα [3]): 18.5 ± 5.9 µM; solubility (in words) [5]: more soluble compared to the previous series
8.7 ± 7.3 µM	O=c1nc(SCc2cc(F)cc(C(F)(F)F)c2)nc(SCc2csc3ccc(Cl)cc23)[nH]1 [Compound 32, 6-(((5-Chlorobenzo[b]thiophen-3-yl)methyl)thio)−4-((3-fluoro-5-(trifluoromethyl)benzyl)thio)−1,3,5-triazin-2(1H)-one]		higher even at lower concentrations		IC50, topo IIα-mediated decatenation assay (human topo IIα [3]): single-digit micromolar range; IC50 (human topo IIβ): 8.3 ± 2.5 µM
7.7 ± 8.5 µM	O=c1nc(SCc2ccc(C(F)(F)F)cc2)nc(SCc2csc3ccc(Cl)cc23)[nH]1 [Compound 33, 6-(((5-Chlorobenzo[b]thiophen-3-yl)methyl)thio)−4-((4-(trifluoromethyl)benzyl)thio)−1,3,5-triazin-2(1H)-one]				IC50, topo IIα-mediated decatenation assay (human topo IIα [3]): single-digit micromolar range
	O=c1nc(SCc2cc(F)cc(C(F)(F)F)c2)nc(SCc2cccc(C(F)(F)F)c2)[nH]1 [Compound 34, 4-((3-Fluoro-5-(trifluoromethyl)benzyl)thio)− 6-((3-(trifluoromethyl)benzyl)thio)− 1,3,5-triazin-2(1 H)-one]	did not exhibit cytotoxic activity			solubility (in words) [5]: less soluble
	COc1cc([C@@H]2c3cc4c(cc3[C@@H](O[C@@H]3O[C@@H]5CO[C@@H](C)O[C@H]5[C@H](O)[C@H]3O)[C@H]3COC(=O)[C@H]23)OCO4)cc(OC)c1O [Etoposide, etoposide, reference compound]			showed no signs of unfolding	
	COc1cc(NS(C)(=O)=O)ccc1Nc1c2ccccc2nc2ccccc12 [mAMSA, reference compound]			showed intercalator-mediated effects at all 4 concentrations	

Compound	IC50 (human topo IIα [6])	cytotoxic activity in NCI-60 (in words) [1]	linear plasmid in the cleavage assay (in words) (human topo IIα [4])	unwinding / intercalation (in words) (wheatgerm topo I)	also measured
Cc1nc(CSc2nc(SCc3ccc(C(C)C)cc3)nc(=O)[nH]2)cs1 [Compound 37, 4-((4-Isopropylbenzyl)thio)−6-(((2-methylthiazol-4-yl)methyl)thio)−1,3,5-triazin-2(1H)-one]	108 ± 3.8 µM	did not exhibit cytotoxic activity	only a very weak increase in the linear plasmid at the highest concentration of 125 μM	inhibitors rather than intercalators	interaction with the ATPase domain of topo IIα by STD NMR (in words) [2]: confirmed its interaction with the ATPase domain; IC50 (human topo IIβ): 16 ± 39 µM
